Sampled rows, rich in hits. Any-hit rate of the full collection: about 3.8%.
Granule exo inh = LAMP-1 surface exposure blockers, TALL-104 cells – cell-based, flow cytometry, MLPCN library, primary screen; TALL-104 LAMP-1 surface exposure; cells stimulated with thapsigargin and PMA; inhibition, % at 10 µM; 0.66% of 360,000 active; AID 651702, 2012;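 active means inhibition above about 55%, limit read from the data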
T cell HTS = modulators of CD8 T cell-vesicle binding, primary screen, mouse 2C CD8+ T cells, flow cytometry. response (vesicle binding), % at 7 µM. 2C CD8+ T cell-vesicle binding; stronger effect = lower value. 0.068% of 330,000 active;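 active means response, share of CD8 T cells binding vesicles, and their 90th percentile fluorescence all below set limits, cut at about 80% in these data, passing the limit was not always enough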;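 further: values below 100% mean blocked vesicle binding to the CD8+ T cells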
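Assay system: 2C TCR transgenic mouse naive CD8+ T cells, MACS-purified | Read-out: CD8+ gate FL2 mean fluorescence as % of same-row positive control | Signal: High-throughput flow cytometry with anti-B7-1 and anti-CD8 staining | Timing: Binding step 1.5 h, 37 °C, antibody labelling 20 min, ice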
MPTP inh = mitochondrial permeability transition pore inhibitors, primary screen, biochemical, isolated mouse mitochondria, absorbance; Ca2+ swelling absorbance, 30 min; inhibition, % at 10 µM; 1.4% of 360,000 active; AID 602449, 2012;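 active means inhibition of 50% or more, scaled per plate between neutral and stimulator controls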
rCAG RNA binder = binders of r(CAG) RNA repeats, primary screen, biochemical, fluorescence; AID 651821, 2012; inhibition, % at 3 µM; r(CAG) RNA repeat, TO-PRO-1 dye displacement fluorescence; 1.3% of 370,000 active;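 active means inhibition above the plate cutoff, the mean of all test compounds on that plate plus 3 SD, cut at about 35% in these data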;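 further: higher means more dye released from RNA so lower well fluorescence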
B2AR ag = beta2AR agonists driving receptor internalization, primary screen, cell-based, FAP fluorogen, flow cytometry | Beta-2 adrenergic receptor (Homo sapiens), P07550 | Am2.2-beta2AR cells | response, % (concentration not given with the values) | 0.43% of 340,000 active | AID 504454, 2011;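 active means response above a set limit, near 3 SD of response in nonfluorescent compounds, cut at about 42% in these data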
Target sequence (P07550 whole entry, looked up): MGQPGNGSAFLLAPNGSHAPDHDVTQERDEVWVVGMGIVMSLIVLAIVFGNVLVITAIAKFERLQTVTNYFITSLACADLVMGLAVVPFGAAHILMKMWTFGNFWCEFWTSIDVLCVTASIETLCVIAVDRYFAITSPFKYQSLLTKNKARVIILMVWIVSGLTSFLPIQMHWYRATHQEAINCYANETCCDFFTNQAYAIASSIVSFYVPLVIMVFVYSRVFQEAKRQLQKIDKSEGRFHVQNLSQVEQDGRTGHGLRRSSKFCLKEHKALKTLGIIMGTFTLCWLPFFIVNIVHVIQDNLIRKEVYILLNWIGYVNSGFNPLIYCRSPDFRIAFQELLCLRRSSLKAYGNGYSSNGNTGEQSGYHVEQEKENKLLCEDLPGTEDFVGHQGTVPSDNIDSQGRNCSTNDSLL
V-ATPase pHluor = regulators of yeast V-ATPase proton pumping, primary screen, pHLuorin cytosolic pH fluorescence; S. cerevisiae; 0.37% of 350,000 active; response, % at 10 µM; in the data active means response mostly above about 7.3%, no sharp cut-off; inactive means mostly below about 5.4%; further: actives read high
Rh123 counter = fluorescence retest of MPTP screen hits in isolated mitochondria, single concentration; shares compounds with MPTP inh; membrane potential, Rhodamine 123 fluorescence; inhibition, % at 10 µM; 78% of 5,000 active; in the data active means inhibition above about 22%
MPTP swell DR = mitochondrial permeability transition pore inhibitors, dose response, biochemical, absorbance, uHTS hits. shares compounds with MPTP inh. isolated mitochondria swelling. IC50, µM. 58% of 780 active. AID 651561, 2012; in the data active means IC50 below about 20 µM
MPTP counter DR = fluorescent counter-screen in isolated mitochondria, dose response, counter-screen for MPTP inhibitor project, biochemical, fluorescence, uHTS hits | IC50, µM | shares compounds with MPTP inh | AID 651564, 2012 | isolated mitochondria counterscreen, fluorescence read-out | 49% of 780 active; in the data active means IC50 below about 80 µM
Granule exo CP1 = inhibitors of lytic granule exocytosis, confirmation, TALL-104 cells, flow cytometry, Cherry Pick01. 11% of 1,500 active. LAMP-1 externalization; stimulated with PMA plus thapsigargin. AID 651954, 2012. inhibition, % at 10 µM. shares compounds with Granule exo inh; in the data active means inhibition above about 60%
rCAG binder conf = small molecules binding CAG repeat RNA – biochemical, fluorescence, confirmation; shares compounds with rCAG RNA binder; r(CAG) RNA repeat, TO-PRO-1 dye displacement fluorescence; inhibition, % at 3 µM; 70% of 4,300 active; AID 652065, 2013;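 active means inhibition above a per-plate cutoff, the mean inhibition of sample wells plus 3 SD, cut at about 35% in these data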;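 further: loss of TO-PRO-1 fluorescence as compound displaces dye from 1x1 AA loop RNA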
DNA CAG counter = displacement of TO-PRO-1 from CAG DNA duplex, counter-screen for rCAG RNA repeat binder project, biochemical, fluorescence, TO-PRO-1 dye, d(CAG) DNA oligo; 94% of 4,300 active; shares compounds with rCAG RNA binder; inhibition, % at 3 µM; d(CAG) DNA oligo TO-PRO-1 dye displacement; AID 652068, 2013;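 active means inhibition above its plate's cutoff, the mean test-well inhibition plus 3 SD, cut at about 4.8% in these data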;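 further: hits displace the dye from DNA and so lower well fluorescence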
dCAG dye DR = inhibitors of DNA CAG/GTC TO-PRO-1 complex, dose response, counter-screen for rCAG RNA repeat binder project, biochemical, fluorescence, TO-PRO-1 dye; IC50, µM; 20% of 250 active; shares compounds with rCAG RNA binder; DNA CAG/GTC duplex TO-PRO-1 dye displacement fluorescence; in the data active means IC50 below about 10 µM
A number is an active result; – = inactive; · = no result given.

SMILES | Granule exo inh | T cell HTS | MPTP inh | rCAG RNA binder | B2AR ag | V-ATPase pHluor | Rh123 counter | rCAG binder conf | DNA CAG counter | others
O=C(c1ccncc1)N1CC[C@H]2[C@H](CCCN2Cc2ccccc2)C1 | · | · | · | – | · | · | · | · | ·
COC(=O)[C@]12C[C@H](CC(=O)NCC3CCCCC3)C(=O)N(Cc3ccco3)C1=C[C@H](C(C)C)O[C@@H]2C1CC1 | · | · | · | – | · | · | · | · | ·
CCN(CC)C(=O)CC[C@H]1CC[C@]2(CCCN(Cc3nccn3C)C2)O1 | · | · | · | – | · | · | · | · | ·
COc1cccc(OC)c1C(=O)Nc1nc(-c2ccccc2)cs1 | – | – | – | – | – | – | · | · | ·
CCCCCCCCCCS(=O)(=O)N/N=C/c1ccc([N+](=O)[O-])cc1 | – | – | 85 | 42 | – | – | 62 | 52 | 16
COc1ccc(C(=O)CCN2CCCC(C)C2)cc1 (configuration not stated) | 70.6 | – | – | – | – | – | · | · | · | Granule exo CP1=–
O=C(CSc1nc2ccccc2s1)NNC(=S)Nc1ccc(Br)cc1 | – | – | 82 | 53 | – | – | 83 | 61 | 22
CC(OC(=O)c1cccc(S(=O)(=O)Nc2cccc(C(F)(F)F)c2)c1)C(=O)Nc1ccc2c(c1)OCCO2 (configuration not stated) | – | – | 67 | 37 | – | – | 69 | 36 | 8.0
CCCOc1cccc(-c2cc(C(=O)NNC(=S)NCC)c3ccccc3n2)c1 | – | – | 50 | 58 | – | – | 56 | 56 | 20
O=C1NC(c2cc(Cl)cc([N+](=O)[O-])c2O)Nc2ccccc21 (configuration not stated) | – | – | 88 | 35 | – | – | – | 80 | 45 | MPTP swell DR=–;MPTP counter DR=11
CCc1nc2ccc(C(=O)NC3CCN(Cc4ccccc4)CC3)cn2c1N(C)Cc1cc2ccccc2s1 | 59 | · | – | – | · | · | · | · | · | Granule exo CP1=65
C=CCc1cccc(CNc2nc3ccccc3n2C)c1O | – | – | – | – | – | – | · | · | ·
Cc1noc(C)c1S(=O)(=O)N1CCC(C(=O)N2CCC(C)CC2)CC1 | – | – | – | – | – | – | · | · | ·
Cc1ccc(C)c(NC(=O)Cn2nnc(-c3ccc(N4CCOCC4)cc3)n2)c1 | – | – | – | – | – | – | · | · | ·
N#C/C(=N\Nc1ccc(Cl)cc1)C(=O)c1ccsc1 | – | – | 72.0 | 47.2 | – | – | 90.3 | 40.0 | 8.1
CCOC(=O)c1c(-c2ccccc2)oc2ccc(OCC(O)CN(C)C)cc12 (configuration not stated) | 84 | – | 99 | – | – | – | – | · | · | MPTP swell DR=6.5;MPTP counter DR=–;Granule exo CP1=–
COc1ccc(-c2nc(N)nc(C)c2-c2ccc(Cl)cc2)c(O)c1 | 61.4 | – | – | – | – | – | · | · | · | Granule exo CP1=–
O=C(O)c1ccccc1Nc1ccc([N+](=O)[O-])cc1C(=O)O | – | – | – | – | – | – | · | · | ·
COCCn1c(SCc2cccc(F)c2)nc2cc(C(=O)OC)ccc2c1=O | 75 | – | – | – | – | – | · | · | · | Granule exo CP1=–
CN1C(=O)C[C@@](C#N)(C(=O)NCC(F)(F)F)[C@H]1c1ccccc1 | · | · | · | – | · | · | · | · | ·
CCOc1ccc(-c2nc(N)nc(C)c2-c2ccc(Cl)cc2)c(O)c1 | – | – | – | – | – | – | · | · | ·
CCOc1ccc(/C=N/n2c(-c3n[nH]c4c3CCC4)n[nH]c2=S)cc1 | · | · | · | – | · | · | · | · | ·
Cc1ccc(C(C)C)c(OCCNCCc2ccccc2)c1 | 64 | – | – | – | – | – | · | · | · | Granule exo CP1=–
CCCCN(C)Cc1c(C)[nH]c2ccccc2c1=O | 71.3 | – | – | – | – | – | · | · | · | Granule exo CP1=–
COc1cccc(-c2cc(CC3(O)CCN(CCCc4ccccc4)CC3)on2)c1 | 62.8 | – | – | · | – | – | · | · | · | Granule exo CP1=–
SMILES | Granule exo inh | T cell HTS | MPTP inh | rCAG RNA binder | B2AR ag | V-ATPase pHluor | Rh123 counter | rCAG binder conf | DNA CAG counter | others
CCOC(=O)c1c(NC(=O)CSc2nnc(C)c(=O)[nH]2)sc(C)c1-c1ccc(C)cc1 | – | – | 70 | 43 | – | – | 62 | 79 | 44
O=C(Nc1nnc(SCc2ccccc2)s1)c1cccc([N+](=O)[O-])c1 | – | – | 71 | 36 | – | – | 83 | – | 6.0
Cc1nc(NS(=O)(=O)c2ccccc2)sc1C(=O)NNS(=O)(=O)c1ccccc1 | – | – | – | – | – | – | · | · | ·
COC(=O)[C@H]1C[C@@]2(N3CCCCC3)c3ccccc3N(C(=O)OC(C)(C)C)[C@H]2N1C(=O)OC(C)(C)C | · | · | · | – | · | · | · | · | ·
CCOc1ccc(-n2c(SCC(=O)NCc3ccco3)nc3ccccc3c2=O)cc1 | – | – | – | – | – | – | · | · | ·
CN(C)C(CNC(C(=O)Nc1ccc([N+](=O)[O-])cc1Br)c1ccccc1)c1ccccc1 (configuration not stated) | – | – | – | – | – | – | · | · | ·
Cc1ccc(C2CC2C(=O)NNC(=S)Nc2cccc(Cl)c2)cc1 (configuration not stated) | – | – | 61 | 52 | – | – | 70 | 51 | 19
Cc1c(C)c2ccc(OCC(=O)N[C@@H](Cc3ccccc3)C(=O)O)cc2oc1=O | – | – | – | – | – | – | · | · | ·
